{"data": "Measurements gathered from unrelated publications", "cell line": "MCF7", "read-out": "cell growth or viability", "note": "Lines come from different studies, so protocols differ."}
{"SMILES": "NCC(=O)Nc1ccccc1/N=c1\\cc(-c2ccc3c(c2)OCO3)oc2c(N)cccc12", "method": "CCK-8", "concentration": "1 µM", "measurement": "inhibition", "result": "7.42%"}
{"SMILES": "O=C(NN=Cc1ccc(O)cc1)c1nc2ccccc2s1", "method": "MTT", "concentration": "100 µM", "time": "48 h", "measurement": "cell death", "result": "38.1%"}
{"SMILES": "NCC(=O)Nc1ccccc1/N=c1\\cc(-c2ccc3c(c2)OCO3)oc2ccccc12", "method": "CCK-8", "concentration": "1 µM", "measurement": "inhibition", "result": "10.9%"}
{"SMILES": "COc1cc(C=NNC(=O)c2nc3ccccc3s2)ccc1OS(C)(=O)=O", "method": "MTT", "concentration": "100 µM", "time": "48 h", "measurement": "cell death", "result": "49.1%"}
{"SMILES": "O=C(Nc1ccccc1/N=c1\\cc(-c2ccc3c(c2)OCO3)oc2ccccc12)N1CCNCC1", "method": "CCK-8", "concentration": "1 µM", "measurement": "inhibition", "result": "13.5%"}
{"SMILES": "CN(C)CCNC(=O)c1ccc(-c2nc3ccc4[nH]ncc4c3c3c2CCCCC3)cc1", "time": "72 h", "measurement": "GI50", "result": "3.32 µM"}
{"SMILES": "COc1cccc2c1C(=O)c1c(O)c3c(c(O)c1C2=O)C[C@@](O)(C(=O)CO)C[C@@H]3O[C@H]1C[C@H](N)[C@H](O)[C@H](C)O1", "method": "MTT", "time": "24 h", "measurement": "IC50", "result": "5.93 µM"}
{"SMILES": "COc1ccc(NC(=O)Nc2cccc(-c3cn(Cc4ccc(Br)cc4)nn3)c2)cc1", "method": "CCK-8", "concentration": "50 µM", "time": "48 h", "measurement": "viability", "result": "95.6%"}
{"SMILES": "O=C(Nc1cccc(-c2cn(Cc3ccc(Br)cc3)nn2)c1)Nc1ccccc1Br", "method": "CCK-8", "concentration": "50 µM", "time": "72 h", "measurement": "viability", "result": "76.8%"}
{"SMILES": "CC(C)C[C@@H](NC(=O)[C@H](C)NC(=O)CNC(=O)[C@@H](NC=O)C(C)C)C(=O)N[C@@H](C)C(=O)N[C@@H](C(=O)N[C@H](C(=O)N[C@@H](C(=O)N[C@@H](Cc1c[nH]c2ccccc12)C(=O)N[C@H](CC(C)C)C(=O)N[C@@H](Cc1c[nH]c2ccccc12)C(=O)N[C@H](CC(C)C)C(=O)N[C@@H](Cc1c[nH]c2ccccc12)C(=O)N[C@@H](C(=O)N[C@@H](Cc1c[nH]c2ccccc12)C(=O)NCCO)C(C)C)[C@H](C)O)C(C)C)C(C)C", "method": "SRB", "time": "48 h", "measurement": "GI50", "result": "0.397 µM"}
{"SMILES": "NCCC(=O)Nc1ccccc1/N=c1\\cc(-c2ccc3nc(N)oc3c2)oc2ccc(O)cc12", "method": "CCK-8", "concentration": "1 µM", "measurement": "inhibition", "result": "12.1%"}
{"SMILES": "COc1ccc(NC(=O)NCc2cn(Cc3ccc(Br)cc3)nn2)cc1", "method": "CCK-8", "concentration": "50 µM", "time": "48 h", "measurement": "viability", "result": "87.8%"}
{"SMILES": "CN(C)CCNC(=O)c1ccc(-c2nc3ccc4[nH]ncc4c3c3c2CCCCC3)c(F)c1", "time": "72 h", "measurement": "GI50", "result": "3.31 µM"}
{"SMILES": "O=C(NCc1cn(Cc2ccc(Br)cc2)nn1)Nc1ccccc1Br", "method": "CCK-8", "concentration": "50 µM", "time": "48 h", "measurement": "viability", "result": "84.7%"}
{"SMILES": "NCCC(=O)Nc1ccccc1/N=c1\\cc(-c2ccc3nc(N)oc3c2)oc2cc(O)ccc12", "method": "CCK-8", "concentration": "1 µM", "measurement": "inhibition", "result": "9.96%"}
{"SMILES": "CCS(=O)(=O)Oc1ccc(C=NNC(=O)c2nc3ccccc3s2)cc1OC", "method": "MTT", "concentration": "100 µM", "time": "48 h", "measurement": "cell death", "result": "40.5%"}
{"SMILES": "CC(C)(C)[C@H](N)C(=O)Nc1ccccc1/N=c1\\cc(-c2ccc3c(c2)OCCO3)oc2cc(F)ccc12", "method": "CCK-8", "concentration": "1 µM", "measurement": "inhibition", "result": "9.85%"}
{"SMILES": "O=C(NCc1cn(Cc2cccc(Cl)c2)nn1)Nc1ccc(Cl)cc1", "method": "CCK-8", "concentration": "50 µM", "time": "72 h", "measurement": "viability", "result": "87.2%"}
{"SMILES": "COc1cc(C=NNC(=O)c2nc3ccccc3s2)ccc1O", "method": "MTT", "concentration": "100 µM", "time": "48 h", "measurement": "cell death", "result": "16.6%"}
{"SMILES": "COc1ccc(NC(=O)Nc2cccc(-c3cn(Cc4cccc(Cl)c4)nn3)c2)cc1", "method": "CCK-8", "concentration": "50 µM", "time": "72 h", "measurement": "viability", "result": "101%"}
{"SMILES": "O=C(NCc1cn(Cc2ccc(Cl)cc2)nn1)Nc1ccccc1Br", "method": "CCK-8", "concentration": "50 µM", "time": "48 h", "measurement": "viability", "result": "84.4%"}
{"SMILES": "CN(C)CCNC(=O)c1ccc(-c2nc3ccc4[nH]ncc4c3c3c2CCCC3)cc1", "time": "72 h", "measurement": "GI50", "result": "3.34 µM"}
{"SMILES": "NCCC(=O)Nc1ccccc1/N=c1\\cc(-c2ccc3oc(N)nc3c2)oc2ccccc12", "method": "CCK-8", "concentration": "1 µM", "measurement": "inhibition", "result": "6%"}
{"SMILES": "COc1ccc(NC(=O)NCc2cn(Cc3ccccc3C)nn2)cc1", "method": "CCK-8", "concentration": "50 µM", "time": "72 h", "measurement": "viability", "result": "98.7%"}
{"SMILES": "CN(C)CCNC(=O)c1ccc(-c2nc3ccc4[nH]ncc4c3c3c2CCCC3)c(F)c1", "time": "72 h", "measurement": "GI50", "result": "3.32 µM"}
{"SMILES": "CCOc1ccc(C(=O)CC(SCc2ccc(Cl)cc2)C(=O)OC)cc1 (stereo not shown)", "method": "MTT", "time": "48 h", "measurement": "EC50", "result": "40 µM"}
{"SMILES": "COc1ccc(NC(=O)NCc2cn(Cc3ccc(Cl)cc3)nn2)cc1", "method": "CCK-8", "concentration": "50 µM", "time": "72 h", "measurement": "viability", "result": "95.3%"}
{"SMILES": "NCCCCC(=O)Nc1ccccc1/N=c1\\cc(-c2ccc3c(c2)OCO3)oc2ccccc12", "method": "CCK-8", "concentration": "1 µM", "measurement": "inhibition", "result": "-4.92%"}
{"SMILES": "O=C(Nc1ccc(-c2cn(Cc3ccc(Cl)cc3)nn2)cc1)Nc1ccccc1Br", "method": "CCK-8", "concentration": "50 µM", "time": "72 h", "measurement": "viability", "result": "104%"}
{"SMILES": "COc1ccc(NC(=O)Nc2ccc(-c3cn(Cc4ccc(C)cc4)nn3)cc2)cc1", "method": "CCK-8", "concentration": "50 µM", "time": "72 h", "measurement": "viability", "result": "87.4%"}
{"SMILES": "Cc1n[nH]c2ccc3nc(-c4ccc(C(=O)NCCN(C)C)cc4F)c4c(c3c12)CCCC4", "time": "72 h", "measurement": "GI50", "result": "0.99 µM"}
{"SMILES": "O=C(Nc1ccc(Cl)cc1)Nc1ccc(-c2cn(Cc3ccc(Br)cc3)nn2)cc1", "method": "CCK-8", "concentration": "50 µM", "time": "72 h", "measurement": "viability", "result": "97.8%"}
{"SMILES": "COc1ccc(NC(=O)Nc2ccc(-c3cn(Cc4ccc(Cl)cc4)nn3)cc2)cc1", "method": "CCK-8", "concentration": "50 µM", "time": "48 h", "measurement": "viability", "result": "95.1%"}
{"SMILES": "O=C(Nc1cccc(-c2cn(Cc3ccc(Cl)cc3)nn2)c1)Nc1ccccc1Br", "method": "CCK-8", "concentration": "50 µM", "time": "48 h", "measurement": "viability", "result": "89.5%"}
{"SMILES": "Cc1nc(NC(=O)N2CCC[C@H]2C(N)=O)sc1-c1ccnc(C(C)(C)C(F)(F)F)c1", "method": "ATP luminescence", "time": "5 days", "measurement": "EC50", "result": "0.917 µM"}
{"SMILES": "COc1ccc(NC(=O)Nc2cccc(-c3cn(Cc4ccc(C)cc4)nn3)c2)cc1", "method": "CCK-8", "concentration": "50 µM", "time": "72 h", "measurement": "viability", "result": "104%"}
{"SMILES": "O=C(NCc1cn(Cc2ccc(Cl)cc2)nn1)Nc1ccc(Cl)cc1", "method": "CCK-8", "concentration": "50 µM", "time": "72 h", "measurement": "viability", "result": "83.3%"}
